Screening data as filed in PubChem BioAssay.
Many of the other results were omitted from the sample, so hits are more common in it than they were.
Insulin prom act: activators of insulin promoter-driven GFP, primary screen, imaging, TRM-6 cells, eGFP reporter, cell count; plate-scaled: unstimulated 0, stimulated control 100; activation, % at 2 µM; actives 0.81% (n = 130,000);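 active means activation at 2 µM above a set limit, confirmed on inspection of the cell images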;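 further: share of cells whose green reporter signal exceeds an intensity cutoff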
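System: human fetal islet-derived TRM-6 cells with tamoxifen-inducible insulin promoter–eGFP reporter; input: seeding density of 1,000 cells per well; buffer or medium: Low-glucose (5.5 mM) medium with tamoxifen; incubation: compound exposure 48 h, 37 °C; measured by: high-content imaging of fixed cells with Hoechst nuclear stain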
An asterisk follows results filed as active; [ ] = dose if it differs, or a comment.

SMILES | Insulin prom act
COc1ccc(C)cc1N(C(=O)c1ccccc1F)c1nc2ccccc2s1 | 3
N#Cc1c(NC(=O)c2cccnc2)sc2c1CCC2 | 6
CCCCNC(=O)C1CC(c2ccccc2[N+](=O)[O-])=NO1 (stereo unspecified) | 161*
S=C1NCCNC(=S)NCCOCCOCCN1 | 0
c1cncc(Nc2nc(-c3ccncc3)cs2)c1 | -4
CCN(C(=O)CCc1nc(-c2ccccc2F)no1)c1cc(OC)ccc1OC | -8
COc1ccccc1N1CCN(S(=O)(=O)CC23CCC(CC2=O)C3(C)C)CC1 (stereo unspecified) | 0
NC(=O)C(c1ccccc1)C1CCCC1 (stereo unspecified) | 106
CCCOc1ccc(C2C(C(=O)/C=C/c3ccco3)=C(O)C(=O)N2CCN2CCOCC2)cc1OC (stereo unspecified) | 8
Cc1ccc(Nc2nnc(SCC(=O)Nc3cccnc3Cl)s2)cc1C | -7
CC(Oc1ccc(C(=O)NCCc2ccccc2)cc1)C(=O)O (stereo unspecified) | 0
CCP(=O)(c1ccccc1)C(C)(C)O (stereo unspecified) | 7
O=c1cc(/N=C/c2coc3c(ccc4ccccc43)c2=O)[nH]c(=S)[nH]1 | 7
Cc1cc(C)cc(OCC(=O)NC2=NCCS2)c1 | -8
OCC1(Cc2ccccc2)CCCN(Cc2cnn(-c3ccccc3)c2)C1 (stereo unspecified) | 6
CCn1c(NC(=O)Nc2ccccc2OC)nc2ccccc21 | 109
CCCN1CCC(N(C)CCc2ccc(OC)c(OC)c2)CC1 | 127*
O=C1CCc2nc3sc4c(c3c(=O)n2N1)CCCC4 | 412*
COc1cccc2c(=O)cc(C)n(CC(=O)Nc3cccc(C)c3)c12 | -64
CC(=O)OC(COc1cccc(C)c1)Cn1cnc2ccccc21 (stereo unspecified) | 407*
CCN(CC)CCOc1ccc(/C(=C(/Cl)c2ccccc2)c2ccccc2)cc1 | 280*
Cc1ccc(S(=O)(=O)/N=C(\CCl)N2CCOCC2)cc1 | 129
CC(=NC1CC1)C1=C(O)c2ccccc2C1=O | 6
CC(=O)/C(C(=N)N1CCN(c2cccc(Cl)c2)CC1)=C(\C)O | -6
CCCN(CCC)S(=O)(=O)c1ccc(C(=O)NNc2nc(-c3ccccc3)c3cc(Br)ccc3n2)cc1 | 0
SMILES | Insulin prom act
O=C(O)CCCC(=O)N1N=C(c2ccccc2)CC1c1ccc2nccnc2c1 (stereo unspecified) | -7
COc1cc(OC)c(C(=O)Nc2ncn[nH]2)cc1OC | 181
C1CN=C(NC23CC4CC(CC(C4)C2)C3)C1 | 0
O=C(CN1C(=O)NC2(CCCCC2)C1=O)NC1CCCc2ccccc21 (stereo unspecified) | -3
O=C(COC(=O)CCc1ccc(S(=O)(=O)N2CCOCC2)cc1)NCc1ccccc1Cl | 0
Cc1ccc(Nc2nc(N)c([N+](=O)[O-])c(N3CCC(C)CC3)n2)cc1C | 529*
CCN1/C(=C/C=C/c2oc3ccc(-c4ccccc4)cc3[n+]2CC)Oc2ccc(-c3ccccc3)cc21 | 809*[fluoresces]
CCC(C)(C(=O)NC1CCCCC1)N(Cc1cccs1)C(=O)c1ccccn1 (stereo unspecified) | 107
COc1ccccc1NS(=O)(=O)c1ccc(NC(=O)c2nc3nc(C)cc(C(F)F)n3n2)cc1 | 0
CCN(CC)c1ccc2c(C)c(-c3ccc(N)cc3)c(=O)oc2c1 | -2
O=C(COC(=O)CN1C(=O)C2CCCCC2C1=O)Nc1cc(S(=O)(=O)N2CCOCC2)ccc1Cl (stereo unspecified) | -7
Cc1c(NC(=O)CN2CCCc3ccccc32)c(=O)n(-c2ccccc2)n1C | 0
N#Cc1c(N)nc2c(c1N)CC(=O)N2c1ccc(Cl)cc1 | -5
CC(C)(C)OC(=O)N[C@@H](Cc1c[nH]c2ccccc12)c1nnc(SCC(N)=O)o1 | 0
CC(C)CCN(C(=O)CNC(=O)c1ccco1)C(C(=O)NC1CCCCC1)c1ccco1 (stereo unspecified) | 3
CCOC(=O)c1nn(-c2ccccc2F)c(C)c1C(C)=O | 2
CNC(=O)Nc1ccccc1C(=O)NCc1ccccc1 | -4
Cc1ccccc1Cn1nc(C)c(NC(=O)C2c3ccccc3Oc3ccccc32)c1C | 4
O=c1c2ccsc2ncn1Cc1ccccc1F | 10
COc1ccc(N2C(=O)CC(Nc3cccc(C(C)=O)c3)C2=O)cc1OC (stereo unspecified) | 1
Cc1ccc(NC(=O)/C=C/c2ccc([N+](=O)[O-])s2)cc1 | 270*
CC(C)c1ccc(NC(=O)C2C3C=CC4(CN(CCCN5CCOCC5)C(=O)C24)O3)cc1 (stereo unspecified) | -7
CSc1ccc(/C=N/NC(=O)c2ccc(O)cc2)cc1 | -6
COc1ccc(CCN2C(=O)NC(NS(=O)(=O)c3ccc(Cl)cc3)(C(F)(F)F)C2=O)cc1OC (stereo unspecified) | 9
COc1ccc(-c2nnc(SCCC(=O)O)n2-c2ccccc2)cc1 | 486*
SMILES | Insulin prom act
O=C(Nc1ccc(S(=O)(=O)N2CCCCC2)cc1)c1ccc(CN2CCc3ccccc3C2)cc1 | 3
O=C1NC(=S)S/C1=C/c1ccc(N2CCOCC2)o1 | 141
CC(=O)NN1C(=O)/C(=C/c2ccc(C(C)C)cc2)SC1=S | -9
COc1ccc(Nc2nc(C)cc(=O)[nH]2)cc1 | 0
Clc1ccccc1Nc1nc(-c2cccnc2)cs1 | 358*
CCCCCN1N=C(C)CC1=O | -67
Nc1nc(N)nc(COc2ccccc2)n1 | -8
CCOc1ccc(C2N(c3cc(C)on3)C(=O)C3CCCN32)cc1OC (stereo unspecified) | 120*
CC(C)Cc1ccc(/C=C/C(=O)N2CCCCC2)cc1 | -3
C=CCn1c(SCc2ccccc2)nnc1-c1cccnc1 | 0
O=C(CN1CCSC1=NCc1ccccc1)c1ccccc1 | 0
CCc1cc(CNC(=O)CCc2nnc(Cc3cccc(C)c3)o2)on1 | 6
Cc1ccc2cc(CN(Cc3ccco3)C(=O)NCc3ccccc3)c(=O)[nH]c2c1C | 160*
CC(NS(=O)(=O)c1ccc(CCC(=O)NCc2cccnc2)cc1)c1ccccc1 (stereo unspecified) | 133
COc1ccc(CC(=O)NNC(=O)CSc2nnc(Cc3ccc(OC)cc3)n2-c2ccccc2)cc1 | -71
COc1cc(S(=O)(=O)n2nc(C)cc2C)c(OC)cc1Cl | 0
CC(C)(C)C(=O)Cn1ncc(NC2CC2)c(Br)c1=O | 3
O=C(CN1CCN(CC(=O)Nc2ccccc2C(F)(F)F)CC1)Nc1ccccc1F | -85
CCCOC(=O)c1ccc(OCC(O)Cn2c(C)nc3ccccc32)cc1 (stereo unspecified) | 0
CC1=NC(C(F)(F)F)(C(F)(F)F)C(C#N)=C(C)N1 | 9
COc1ccc(S(=O)(=O)N2CCOCC2)cc1NC(=O)Cc1ccc(Cl)c(Cl)c1 | 2
CCc1ccc(C(C(=O)NCCOC)N(C(=O)Cn2nnc3ccccc32)c2cccnc2)cc1 (stereo unspecified) | 450*
CC1=C(CC/C(C)=N/NC(N)=S)C(C)(C)CCC1 | 176
COc1ccc(CCNC(=O)CNS(=O)(=O)c2cccs2)cc1OC | -10
COc1ccc(CN2C(=O)c3cccnc3C2Nc2cc(Cl)c(OC)cc2OC)cc1 (stereo unspecified) | 136*
CC(C)OC(=S)N/C(=N\S(=O)(=O)c1ccccc1)c1ccccc1 | -4
Cc1cccc(NC(=S)N(Cc2cccs2)Cc2cc3cc(C)ccc3[nH]c2=O)c1 | -8
COc1ccc(N2CCN(C(CNC(=O)C(C)(C)C)c3cccnc3)CC2)cc1 (stereo unspecified) | 6
